From PubChem BioAssay
In the library only some 4.7% were active in any assay of this set; here they are far more common.
697 NFkB inh = inhibitors of the PMA/ionomycin-induced NF-kB reporter in 697 B cells | 697 B-cell NF-kB luciferase reporter, 16 h | 330,000 compounds, 0.33% hits | inhibition, % at 4 µM; in the data active = inhibition above about 35%
Mdm2-MdmX inh = human Mdm2/MdmX binding inhibition. O15151+Q00987. inhibition, % at 8 µM. 330,000 compounds, 3% hits. SaOS-2 split-luciferase Mdm2/MdmX complementation, luminescence;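 active = inhibition of at least 50% at 8 µM in the primary screen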
Target sequence (O15151 whole entry, looked up): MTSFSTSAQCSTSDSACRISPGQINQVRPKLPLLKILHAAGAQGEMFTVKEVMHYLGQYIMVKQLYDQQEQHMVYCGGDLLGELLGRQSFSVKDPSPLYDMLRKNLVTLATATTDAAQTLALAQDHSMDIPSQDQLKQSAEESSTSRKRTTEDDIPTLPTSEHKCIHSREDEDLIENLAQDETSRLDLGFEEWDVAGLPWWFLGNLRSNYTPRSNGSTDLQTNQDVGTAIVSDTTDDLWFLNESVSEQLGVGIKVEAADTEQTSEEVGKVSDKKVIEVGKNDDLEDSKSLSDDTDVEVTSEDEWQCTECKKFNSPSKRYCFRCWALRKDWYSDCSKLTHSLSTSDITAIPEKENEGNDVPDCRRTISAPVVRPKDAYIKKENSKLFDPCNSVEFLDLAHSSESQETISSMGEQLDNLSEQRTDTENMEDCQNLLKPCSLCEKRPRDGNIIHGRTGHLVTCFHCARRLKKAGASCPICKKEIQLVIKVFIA
Target sequence (Q00987 whole entry, looked up): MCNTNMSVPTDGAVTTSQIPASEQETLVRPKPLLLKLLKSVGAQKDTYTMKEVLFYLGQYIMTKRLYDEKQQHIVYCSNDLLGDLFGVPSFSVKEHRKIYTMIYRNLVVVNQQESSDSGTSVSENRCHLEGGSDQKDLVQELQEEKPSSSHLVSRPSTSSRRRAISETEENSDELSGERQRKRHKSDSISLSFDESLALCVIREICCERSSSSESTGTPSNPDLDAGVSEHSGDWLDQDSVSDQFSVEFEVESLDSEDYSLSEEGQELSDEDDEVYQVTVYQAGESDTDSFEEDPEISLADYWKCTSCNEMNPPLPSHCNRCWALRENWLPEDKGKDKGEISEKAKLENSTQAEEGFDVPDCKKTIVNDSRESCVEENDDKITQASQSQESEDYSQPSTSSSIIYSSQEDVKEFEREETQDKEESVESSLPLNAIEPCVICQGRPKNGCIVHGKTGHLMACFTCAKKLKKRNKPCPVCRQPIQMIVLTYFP
aSyn 5UTR inh = 5' untranslated region of α-synuclein, MLPCN primary screen; inhibition, % (tested at 7.5 µM); AID 1813; 300,000 compounds, 0.82% hits; alpha-synuclein 5'UTR reporter, inhibitor activity; in the data active = inhibition above about 60%;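 also: H4 neuroglioblastoma cells stably carrying SNCA 5'UTR luciferase fusion; 0% = DMSO wells and 100% = positive control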
VIM-2 inhibitor = blocks Pseudomonas aeruginosa VIM-2 metallo-beta-lactamase; inhibition, % at 5.6 µM; purified VIM-2, nitrocefin hydrolysis, epi-absorbance fluorescence; 290,000 compounds, 0.89% hits; AID 1527;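 active = inhibition above the mean of all tested compounds plus 3 SD, cutoff set per screening run, cut at about 7.5% in these data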;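 also: red hydrolysis product quenches plate fluorescence so inhibitors raise well fluorescence; 0% = enzyme with DMSO and 100% = DMSO without enzyme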
Jurkat NFkB inh = inhibitors of the PMA/ionomycin-induced NF-kB reporter in Jurkat cells; PMA/ionomycin-induced NF-kB luciferase reporter, luminescence; inhibition, % at 4 µM; 330,000 compounds, 0.53% hits; in the data active = inhibition above about 50%
IMP-1 inhibitor = inhibitors of Pseudomonas aeruginosa IMP-1 metallo-beta-lactamase; purified IMP-1, nitrocefin hydrolysis, epi-absorbance fluorescence; 290,000 compounds, 0.45% hits; inhibition, % at 5.6 µM;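 active = inhibition above the mean plus 3 SD of all compounds in the same screening run, cut at about 4.5% in these data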;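 also: 0% = IMP-1 with DMSO and 100% = DMSO wells lacking enzyme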
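Test system: recombinant IMP-1 enzyme, purified / Medium: HEPES buffer pH 7.1 with ZnSO4 and Brij 35 / Doses: single dose, 5.6 µM / Times: 25 °C, 15 min preincubation, 25 min reaction / Detection: Epi-absorbance via hydrolysed-nitrocefin quenching of white-plate fluorescence, 480/530 nm, EDTA stop / Evaluation: percent inhibition from optical density relative to buffer-blank wells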
Mdm2-MdmX conf = human Mdm2/MdmX binding inhibition, confirmed; inhibition, % at 8 µM; shares compounds with Mdm2-MdmX inh; 10,000 compounds, 55% hits; AID 489028; luminescent assay; in the data active = inhibition above about 40%
FLuc counter = inhibits full-length luciferase, flagging false Mdm2/MdmX hits | shares compounds with Mdm2-MdmX inh | SaOS-2 full-length luciferase counterscreen, luminescence | inhibition, % at 8 µM | 6,200 compounds, 77% hits;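 active = mean inhibition at 8 µM reaching about 37%, which flags the compound as non-specific, limit read from the data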;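 also: p53-null SaOS-2 cells with luciferase driven by a doxycycline-inducible promoter; compound on cells about two nights before reading with doxycycline added after day one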
Active calls of the source: *; / = no result shown.

SMILES	697 NFkB inh	Mdm2-MdmX inh	aSyn 5UTR inh	VIM-2 inhibitor	Jurkat NFkB inh	IMP-1 inhibitor	Mdm2-MdmX conf	others
Cc1ccc(C(=O)c2cc3c(cc2[N+](=O)[O-])OCCO3)cc1	7	-3	-6	-4	-4	-2	/
COc1nn(-c2ccccc2)c(=O)c(Cl)c1Cl	-25	100*	-347	-2	12	-1	62*	FLuc counter=18
C=CC[C@H](CC(=O)NCCO)C(=O)N[C@@H](COC(=O)[C@@H](CC=C)Cc1ccc(F)cc1)Cc1ccccc1	-7	-16	/	/	-11	/	/
O=C(CCc1nc(-c2ccccc2Cl)no1)NC1CCCCC1	0	5	0	-1	1	-2	/
COc1ccc(C)cc1NC(=O)c1cc(S(=O)(=O)N2CCOCC2)cn1C	8	9	-11	-3	14	-5	/
CCn1c(C)nc2cc(C(=O)N/N=C/c3ccc(N4CCOCC4)cc3)ccc21	8	23	-31	-3	1	-2	/
COc1ccc(CCNc2oc(-c3ccccc3OC)nc2C#N)cc1	9	5	-12	1	-2	-4	/
C=CCNC(=O)c1ccc(CN(c2ccc(OCC)cc2)S(=O)(=O)c2ccc(C)cc2)cc1	1	50	-93	-1	18	-1	40	FLuc counter=50*
CCn1nnnc1NCc1cccn1C	15	19	19	0	7	-2	/
CC(=O)CSc1nc(N)c(C#N)c(-c2cccs2)c1C#N	-24	52*	21	4	7	-3	37	FLuc counter=41*
Cc1cc(OC(F)F)ccc1NC(=O)Nc1ccc([N+](=O)[O-])cc1	-3	96*	-7	0	-7	0	86*	FLuc counter=47*
CCOC(=O)C1CCCN(C(=O)c2ccccc2NC(=O)C2=C(C)OCCS2)C1 (configuration not stated)	-13	12	0	0	3	-3	/
CC(C)(C)CN1CCN(Cc2c[nH]c3ccccc23)CC1CCO (configuration not stated)	-7	9	4	-1	3	-4	/
Cc1ccccc1C(=O)O/N=C(\N)c1ccccc1	-141	86*	-43	-1	-36	-1	41*	FLuc counter=114*
Cc1cc(N2CCOCC2)c2c(N)c(Br)cc(C)c2n1	-12	74*	23	1	25	0	71*	FLuc counter=35
Cn1cncc1C#Cc1c(C=O)[nH]c2ccccc12	-4	71*	/	/	8	/	42*	FLuc counter=66*
Cc1nc(N)nc(COc2ccccc2)n1	-27	-2	-59	0	-26	-1	/
O=C(c1cc2nc(-c3cccs3)cc(C(F)(F)F)n2n1)N1CCCc2ccccc21	-27	24	-23	-2	-14	-1	/
CCOc1ccc2nc(N(CCN(C)C)C(=O)/C=C/c3cccs3)sc2c1	13	65*	-24	0	19	0	31
Cc1occc1C(=O)O/N=C(\N)c1ccccc1	-105	72*	-25	-1	-88	-2	-2
COc1ccc(C2CC(c3ccccc3)=NN2C(=O)COC(=O)c2cccc(O)c2)cc1 (configuration not stated)	10	55*	/	/	-9	/	-7
CCn1c(=O)c2cc(C(=O)Nc3cc(C)on3)sc2c2ccccc21	34	42	13	-2	-4	-2	/
CCOc1cccc(-c2nnc3sc(-c4cc(OC)c(OC)c(OC)c4)nn23)c1	21	61*	24	-2	18	-4	15
O=C(O)c1nn(CC(=O)N2CCN(c3ncc(C(F)(F)F)cc3Cl)CC2)c(=O)c2ccccc12	5	14	10	-1	5	-2	/
O=C(CSc1nc2ccccc2nc1N1CCCCC1)Nc1ccc(F)cc1	6	13	8	0	2	0	/
SMILES	697 NFkB inh	Mdm2-MdmX inh	aSyn 5UTR inh	VIM-2 inhibitor	Jurkat NFkB inh	IMP-1 inhibitor	Mdm2-MdmX conf	others
COC(=O)c1cc(=O)n(Cc2cccs2)c(=Nc2ccc(F)cc2)s1	14	50*	-18	-1	-4	0	12
COc1ccc2c(c1)c(=O)oc1cc(OCC(=O)NC3CC3)ccc12	11	53*	-23	-3	-10	-4	-18
Cc1cc(C)c2nc(-c3ccccn3)cc(C(=O)n3cccn3)c2c1	7	-31	-9	-4	3	-3	/
O=C(CSc1ncn[nH]1)N1N=C2/C(=C/c3ccccc3)CCCC2C1c1ccccc1 (configuration not stated)	3	53*	-7	2	3	0	19
CC(=O)NC12CC3CC(C1)CC(C(=O)N(C)CC(=O)Nc1ccc(F)c(F)c1F)(C3)C2	5	-2	/	/	-10	/	/
CCOC(=O)C(C(C)=O)c1c(Br)c(O)c(O)c2c(C(=O)c3ccc(C)cc3)coc12 (configuration not stated)	19	64*	-32	0	25	0	60*	FLuc counter=47*
Cc1noc2ncc(C(=O)c3cc(F)ccc3O)cc12	0	-16	24	-3	-9	-3	/
COc1cc2c(cc1OC)C(c1cccs1)N(C(=O)c1cccnc1)CC2 (configuration not stated)	-29	56*	-12	-2	39	-4	58*	FLuc counter=73*
CCOC(=O)C1=C(COC(=O)CCOc2cc(C)ccc2C)NC(=O)NC1C (configuration not stated)	0	13	/	/	1	/	/
COc1ccc(C(=O)C2CCCN(C(=O)c3cccc(Cl)c3F)C2)cc1OC (configuration not stated)	-8	18	24	0	26	-2	/
c1ccc(Cc2nc3ccccc3[nH]2)cc1	4	35	-24	-2	-12	-2	/
O=C(CCl)N(Cc1ccccc1)c1ccccc1	-7	96*	-13	-3	7	-1	96*	FLuc counter=55*
COc1ccc(NC(=O)c2cc3ccccc3cc2O)cc1	-58	-57	-119	0	-31	1	/
Cn1c(SCC(=O)NC2CC2)nnc1-c1ccc(Cl)cc1	19	23	/	/	-7	/	/
CCCCCCc1cc2cc(/C(N)=N/NC(=O)c3ccncc3)c(=O)oc2cc1O	-2	65*	/	/	3	/	19
